Source: ChEMBL document CHEMBL3352068 (Bioorg Med Chem, 2014)

Assays:
Carbonic anhydrase 9 = Carbonic anhydrase 9 (Homo sapiens, UniProt Q16790); test: Inhibition of human recombinant carbonic anhydrase 9 pre-incubated for 15 mins by stopped-flow CO2 hydration assay
How it was run: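 Recombinant human enzyme, produced in-house. CO2 1.7–17 mM. Initial rates taken over 10-100 s from at least six traces, with the uncatalysed rate subtracted. Inhibitor diluted in water from 0.1 mM stock down to 0.01 nM, preincubated with enzyme at room temperature. Three determinations.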

Carbonic anhydrase 2 = Carbonic anhydrase 2 (Homo sapiens, UniProt P00918); test: Inhibition of human recombinant carbonic anhydrase 2 pre-incubated for 15 mins by stopped-flow CO2 hydration assay

SMILES | Ki (Carbonic anhydrase 9) | Ki (Carbonic anhydrase 2)
COc1ccc(/C=C/C(=O)C[C@@H]2O[C@H](COC(C)=O)[C@@H](OC(C)=O)[C@H](OC(C)=O)[C@H]2OC(C)=O)cc1OC | 753 nM | 
COc1ccc(/C=C/C(=O)C[C@@H]2O[C@H](COC(C)=O)[C@H](OC(C)=O)[C@H](OC(C)=O)[C@H]2OC(C)=O)cc1OC | 773 nM | 
COc1cccc(/C=C/C(=O)C[C@@H]2O[C@H](CO)[C@@H](O)[C@H](O)[C@H]2O)c1 | 615 nM | > 50000 nM
COc1ccc2cc(/C=C/C(=O)C[C@@H]3O[C@H](CO)[C@@H](O)[C@H](O)[C@H]3O)ccc2c1 | 462 nM | > 50000 nM
COc1ccc2cc(/C=C/C(=O)C[C@@H]3O[C@H](CO)[C@H](O)[C@H](O)[C@H]3O)ccc2c1 | 485 nM | > 50000 nM
COc1ccc(/C=C/C(=O)C[C@@H]2O[C@H](CO)[C@@H](O)[C@H](O)[C@H]2O)cc1OC | 840 nM | 

Further lines, with some results ahead:

Ki (Carbonic anhydrase 9) | SMILES | Ki (Carbonic anhydrase 2)
779 nM | COc1cccc(/C=C/C(=O)C[C@@H]2O[C@H](COC(C)=O)[C@@H](OC(C)=O)[C@H](OC(C)=O)[C@H]2OC(C)=O)c1 | 
93 nM | COc1cccc(/C=C/C(=O)C[C@@H]2O[C@H](COC(C)=O)[C@H](OC(C)=O)[C@H](OC(C)=O)[C@H]2OC(C)=O)c1 | 
3860 nM | COc1cccc(/C=C/C(=O)C[C@@H]2O[C@H](CO)[C@H](O)[C@H](O)[C@H]2O)c1 | > 50000 nM
936 nM | COc1ccc(/C=C/C(=O)C[C@@H]2O[C@H](CO)[C@H](O)[C@H](O)[C@H]2O)cc1OC | 
